Each structure is given as a SMILES string. Calls of active or inactive are those of the source. No cut-off for these calls is given here.

For assay [1], the target named is T1, Monoacylglycerol lipase ABHD6 (Homo sapiens) (UniProt Q9BV23).
T1 sequence (whole entry): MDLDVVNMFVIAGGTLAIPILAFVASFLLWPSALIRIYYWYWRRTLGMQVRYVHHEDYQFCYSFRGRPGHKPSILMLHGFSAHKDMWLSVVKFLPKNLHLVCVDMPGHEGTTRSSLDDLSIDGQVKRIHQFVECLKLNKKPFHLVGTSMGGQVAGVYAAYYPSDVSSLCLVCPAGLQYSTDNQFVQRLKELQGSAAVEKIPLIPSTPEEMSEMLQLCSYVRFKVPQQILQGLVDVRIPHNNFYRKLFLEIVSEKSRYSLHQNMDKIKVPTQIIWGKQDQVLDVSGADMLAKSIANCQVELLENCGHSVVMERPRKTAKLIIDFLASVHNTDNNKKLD
The assay can be described thus: Inhibition of human ABHD6 transfected in HEK293 cells at 10 uM preincubated with compound for 30 mins followed by 2-OG addition and measured after 5 mins by liquid scintillation spectroscopy. The format is cell-based. The following applies: time 35.0 min. A digest of the protocol: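 Homogenates (40 μg) of HEK293 cells stably transfected with hABHD6 or hABHD12. Compound 10 μM preincubated 30 min at 37 °C, 500 rpm, in Tris/EDTA buffer with 0.1% fatty acid-free BSA, pH 7.6. Controls: WWL70 10 μM or THL 20 μM; DMSO vehicle. 2-OG 10 μM added for 5 min at 37 °C. Stopped with ice-cold CHCl3:MeOH; aqueous phase counted. No-enzyme blanks used; non-transfected HEK293 hydrolysis subtracted.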

Assay [2] has as its target T2, Monoglyceride lipase (Homo sapiens) (UniProt Q99685).
T2 sequence (whole entry): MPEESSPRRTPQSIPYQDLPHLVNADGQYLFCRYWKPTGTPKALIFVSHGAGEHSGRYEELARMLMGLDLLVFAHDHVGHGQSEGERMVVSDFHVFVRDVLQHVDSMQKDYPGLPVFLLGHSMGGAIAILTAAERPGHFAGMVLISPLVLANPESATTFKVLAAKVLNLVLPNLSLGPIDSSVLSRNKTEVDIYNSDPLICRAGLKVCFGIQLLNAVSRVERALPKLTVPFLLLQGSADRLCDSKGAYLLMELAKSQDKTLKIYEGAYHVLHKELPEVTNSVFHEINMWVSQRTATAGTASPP
Description: Reversible inhibition of human recombinant MAGL using 4-nitrophenylacetate as substrate at 8 nM incubated for 15 mins by microplate reader analysis. The essentials:
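Human recombinant MAGL (880 ng in Tris buffer, pH 7.2) incubated 60 min at room temperature with compound at 320 nM in the mixture, then diluted 40-fold in buffer. After 15 min, reaction started with 4-NPA 500 μM (stock added). Activity read at 405 nm after 30 min. Undiluted comparison run at 320 nM and 8 nM.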

Assay [3] has as its target T3, Fatty-acid amide hydrolase 1 (Mus musculus) (UniProt O08914).
T3 sequence (whole entry): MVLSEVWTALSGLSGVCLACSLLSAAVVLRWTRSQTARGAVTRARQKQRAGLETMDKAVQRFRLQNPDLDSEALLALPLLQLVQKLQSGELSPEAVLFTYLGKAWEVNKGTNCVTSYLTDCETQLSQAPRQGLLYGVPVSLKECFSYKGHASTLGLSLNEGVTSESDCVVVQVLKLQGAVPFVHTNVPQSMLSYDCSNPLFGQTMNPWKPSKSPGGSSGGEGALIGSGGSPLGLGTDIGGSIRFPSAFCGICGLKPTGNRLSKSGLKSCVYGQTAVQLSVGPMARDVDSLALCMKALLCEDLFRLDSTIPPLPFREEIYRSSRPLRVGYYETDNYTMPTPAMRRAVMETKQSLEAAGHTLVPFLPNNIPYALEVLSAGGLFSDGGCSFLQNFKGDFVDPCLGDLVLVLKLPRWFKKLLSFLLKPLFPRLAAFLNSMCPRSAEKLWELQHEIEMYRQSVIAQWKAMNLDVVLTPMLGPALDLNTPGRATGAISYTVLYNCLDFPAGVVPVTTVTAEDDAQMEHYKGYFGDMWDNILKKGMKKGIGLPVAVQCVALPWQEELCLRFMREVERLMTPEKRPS
Description: Inhibition of mouse brain FAAH at 10 uM incubated with compound for 25 mins by TAMRA-FP probe based SDS-PAGE analysis. The format is tissue-based. The essentials: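 Mouse brain membranes (2 mg/mL final, in PBS) preincubated 25 min at 25 °C with test compound (10 μM final) or DMSO vehicle. Controls: JZL-184, URB597 4 μM, WWL70 10 μM, THL, MAFP 5 μM. TAMRA-FP 125 nM final added for 5 min at 25 °C. Reaction stopped with Laemmli buffer, 3 min at 25 °C then 10 min at 90 °C. Separation by 10% SDS-PAGE, fluorescence scanning, three independent experiments.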

The next assay deals with T4, Monoglyceride lipase (Homo sapiens, UniProt Q99685).
T4 sequence (Q99685 whole entry): T2 sequence (whole entry)
Description: Reversible inhibition of MAGL in human U-937 cells using 2-oleoylglycerol as substrate preincubated with compound for 30 mins followed by substrate addition and measured after 5 mins. The format is cell-based. A digest of the protocol: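 Intact U937 cells co-incubated with compound for 30 min. Then 10 μM 2-oleoylglycerol plus 1.0 nM [3H]2-OG tracer added for a further 5 min at 37 °C. JZL-184 (1 μM) served as full-inhibition control. Two independent experiments in triplicate. IC50 given as mean (95% CI).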

In assay [4] the target is T5, Fatty-acid amide hydrolase 1 (Homo sapiens) (UniProt O00519).
T5 sequence (whole entry): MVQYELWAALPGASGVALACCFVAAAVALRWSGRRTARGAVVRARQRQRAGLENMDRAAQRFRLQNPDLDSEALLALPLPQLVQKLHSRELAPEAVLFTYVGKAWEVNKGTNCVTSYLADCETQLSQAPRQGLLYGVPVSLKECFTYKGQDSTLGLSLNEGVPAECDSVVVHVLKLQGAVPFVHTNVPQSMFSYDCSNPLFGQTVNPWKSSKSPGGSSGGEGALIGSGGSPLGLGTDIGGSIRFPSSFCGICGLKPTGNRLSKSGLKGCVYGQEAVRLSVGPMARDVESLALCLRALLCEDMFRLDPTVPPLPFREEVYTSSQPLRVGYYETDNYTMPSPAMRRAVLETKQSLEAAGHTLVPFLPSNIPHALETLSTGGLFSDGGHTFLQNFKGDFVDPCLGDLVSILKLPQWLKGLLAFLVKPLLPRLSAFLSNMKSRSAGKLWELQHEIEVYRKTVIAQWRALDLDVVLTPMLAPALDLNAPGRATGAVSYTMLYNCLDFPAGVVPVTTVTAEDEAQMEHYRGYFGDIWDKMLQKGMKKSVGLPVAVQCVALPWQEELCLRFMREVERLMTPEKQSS
The assay can be described thus: Inhibition of FAAH in human U-937 cells at 10 uM preincubated with compound for 15 mins followed by 2-OG addition and measured after 15 mins by scintillation liquid counter analysis. The assay is classed as cell-based. The following applies: time 30.0 min.

`O=C(c1cccc(O)c1)N1CCC(Cc2cccc(Sc3cc(C(F)(F)F)ccn3)c2)CC1`: the inhibition entry in assay [1], in assay [3] and in assay [4] was “inactive” throughout. The inhibition entry in assay [2] is “Active”. Also, the IC50 on Monoglyceride lipase was 197 nM.

With `O=C(c1cccc(O)c1)N1CCC(Cc2ccc(F)c(Sc3cc(C(F)(F)F)ccn3)c2)CC1`, the inhibition entry in assay [1], in assay [3] and in assay [4] was “inactive” throughout. For the same molecule, the inhibition result in assay [2] is “Active”. Also, on Monoglyceride lipase, the IC50 was 193 nM.

For the molecule `O=C(c1cc(O)ccc1F)N1CCC(Cc2cccc(Sc3cc(C(F)(F)F)ccn3)c2)CC1`, the inhibition entry in assay [1], in assay [3] and in assay [4] was “inactive” each time. Further, the inhibition entry in assay [2] is “Active”. For the same molecule, the IC50 at Monoglyceride lipase was 199 nM.

With `O=C(c1cc(O)ccc1F)N1CCN(Cc2cccc(Sc3cc(C(F)(F)F)ccn3)c2)CC1`, the inhibition entry in assay [1], in assay [3] and in assay [4] was “inactive” each time. Besides, the inhibition entry in assay [2] was “Active”. Besides, the IC50 on Monoglyceride lipase was 489 nM.

A word on the IC50: it is the point on the concentration scale where inhibition reaches its midpoint.

For the origin of these results see ChEMBL document CHEMBL5532647, “Design, synthesis, ADME and biological evaluation of benzylpiperidine and benzylpiperazine derivatives as novel reversible monoacylglycerol lipase (MAGL) inhibitors” (Eur J Med Chem, 2024).
